Assay results reported in ChEMBL document CHEMBL3872233, “Topical Treatment of Leishmania tropica Infection Using (-)-α-Bisabolol Ointment in a Hamster Model: Effectiveness and Safety Assessment” (J Nat Prod, 2016).

How the values were obtained:
Leishmania tropica [1] = experiment: (§1) Antileishmanial activity against Leishmania tropica MHOM/MA/1988/LEM1314 promastigotes infected in Syrian hamster assessed as reduction in parasite load in foodpad skin at 2 mg/kg administered intralesionally once daily on footpad for 3 weeks starting at week 7 post infection measured 1 week post last dose by qPCR analysis relative to control; type: functional, organism-based; parameters: scale not given: the % may be the effect or the level left
How it was run: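 Hamsters were infected in the footpad and treated daily for 21 days from week 7 post-infection, n = 10/group, and sacrificed 1 week after the last dose. Footpad skin, liver and spleen DNA was assayed by L. tropica-specific TaqMan qPCR (chromosome 29 target), in triplicate with 50 ng DNA per 25 μL reaction. Load was interpolated from Ct on a calibration curve of promastigote DNA, relative to base-ointment controls.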

Leishmania tropica [2] = experiment: as §1, with “lesion thickness” for “parasite load in foodpad skin”, “dose” for “dose by qPCR analysis”; type: functional, organism-based; parameters: scale not given: the % may be the effect or the level left
How it was run: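 L. tropica stationary-phase promastigotes (3 × 10^7 in 50 μL PBS) injected into the left hind footpad. Treatment began at week 7 (+75% footpad thickness) and ran daily for 21 days, n = 10/group. Routes were 50 mg ointment on the lesion (cetyl alcohol/lanolin/petrolatum base), gavage in olive oil, or intralesional meglumine antimoniate 2 mg SbV/kg. Lesion thickness was measured weekly against base-only ointment; sacrifice was 1 week after the last dose.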

Meglumine antimoniate; Glucantime
Activity (Leishmania tropica [1]): 73% | Activity (Leishmania tropica [2]): 3.2%
